These results are taken from paper PMC3513776 (Journal of molecular recognition : JMR, 2012).

Series [1] concerns the target A variant of human AGP (Homo sapiens, UniProt P19652). Nature of the series: ITC of drug binding to the separated A variant of AGP. To be noted: 30°C.
For series [2], the system named is A and F1*S variants of human AGP. Particulars: cited from earlier work.
The conditions of series [3]: cited from earlier work.
In series [4] the target is F1*S variant of human AGP (Homo sapiens, UniProt P02763). Kind of series: ITC of drug binding to the separated F1*S variant of AGP. To be noted: 30°C. In outline: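 F1*S variant resolved from re-purified commercial human AGP on copper(II) IMAC (20 mM HEPES pH 7.4 load; 0→100% 300 mM imidazole, 1 mL/min). Degassed protein (140 μM, 20 mM HEPES pH 7.4) titrated with 5→16 mM drug in dialysate, 240 s intervals, 360 rpm, 30°C. Drug-into-buffer dilution heat subtracted. Integrated peaks vs molar ratio fitted by Marquardt for n, Ka, ΔH.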

The test system of series [5] is human AGP. Kind of series: Isothermal titration calorimetry. Particulars: ITC, 30°C, heterogeneous AGP preparation. The class given is binding. A general note: In ITC the heat of successive injections is recorded.

On to `CN(C)CCC=C1c2ccccc2CCc2ccccc21` [amitriptyline], for which the thermodynamic binding signature entry in series [1] (A variant) was “dominant favorable entropy gain and a smaller, albeit favorable enthalpy gain”; in series [4] (F1*S variant) it was “comparable enthalpy and entropy gains”. Moreover, the “greater affinity for the A variant compared to the F1*S variant” value in series [1] (separated variants) was found to be 4 fold. In addition, the “difference in affinity between A and F1*S” value in series [2] is recorded as > 20 fold. Moreover, in series [3], the “pKa of the N,N-dimethylpropan-1-amine side chain” value is 9.2. Besides, the “lower binding affinity of the F1*S variant (vs A variant)” value in series [4] (separated variants) came to 4 fold.
Take `CN(C)CCCN1c2ccccc2Sc2ccc(Cl)cc21` [chlorpromazine]: the “binding energetics, A versus F1*S variant” value in series [1] (separated variants) is recorded as “comparable for both variants”. For the same compound, in series [2], the “affinity for both variants” value is on record as “comparable”.
Regarding `CC(C)N(CCC(C(N)=O)(c1ccccc1)c1ccccn1)C(C)C` (stereo not drawn) [disopyramide], in series [2], the “affinity for the F1*S” value was “very low” and the “variant selectivity of binding” value is listed as “selectively bind to the A variant”.
With `CN(C)CC/C=C1\c2ccccc2CSc2ccccc21` [dothepin], the “lower affinity for AGP compared to amitriptyline” value in series [5] is on record as ~ 2.5 fold.
On to `CN1CCN2c3ccccc3Cc3ccccc3C2C1` (stereo not drawn) [miaserine], for which the “lower affinity for AGP compared to amitriptyline” value in series [5] was ~ 6 fold.
